ChEMBL document CHEMBL1129944, “[[(Arylpiperazinyl)alkyl]thio]thieno[2,3-d]pyrimidinone derivatives as high-affinity, selective 5-HT1A receptor ligands” (J Med Chem, 1997)

Tests used:
[1] = target: T1, Adrenergic receptor alpha-1 (Rattus norvegicus, UniProt P15823+P23944+P43140); assay: In vitro inhibitory concentration against radioligand [3H]prazosin binding to alpha-1 adrenergic receptor in rat cortical membrane.; format: cell membranes
T1 sequence (P15823 whole entry): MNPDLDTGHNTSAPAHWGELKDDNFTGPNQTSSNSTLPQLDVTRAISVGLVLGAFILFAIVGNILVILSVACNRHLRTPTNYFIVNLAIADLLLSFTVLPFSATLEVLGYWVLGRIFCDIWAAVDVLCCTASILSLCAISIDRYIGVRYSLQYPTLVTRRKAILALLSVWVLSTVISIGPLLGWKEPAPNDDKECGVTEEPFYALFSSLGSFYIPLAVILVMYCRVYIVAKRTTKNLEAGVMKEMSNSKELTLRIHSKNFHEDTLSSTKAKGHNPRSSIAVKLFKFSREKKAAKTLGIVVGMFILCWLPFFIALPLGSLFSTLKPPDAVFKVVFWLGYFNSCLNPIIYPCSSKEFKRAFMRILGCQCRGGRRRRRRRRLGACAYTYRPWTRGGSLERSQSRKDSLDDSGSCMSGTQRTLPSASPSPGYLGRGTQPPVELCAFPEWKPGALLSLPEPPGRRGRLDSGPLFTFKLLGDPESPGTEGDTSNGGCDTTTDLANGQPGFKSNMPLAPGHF
T1 sequence (P23944 whole entry): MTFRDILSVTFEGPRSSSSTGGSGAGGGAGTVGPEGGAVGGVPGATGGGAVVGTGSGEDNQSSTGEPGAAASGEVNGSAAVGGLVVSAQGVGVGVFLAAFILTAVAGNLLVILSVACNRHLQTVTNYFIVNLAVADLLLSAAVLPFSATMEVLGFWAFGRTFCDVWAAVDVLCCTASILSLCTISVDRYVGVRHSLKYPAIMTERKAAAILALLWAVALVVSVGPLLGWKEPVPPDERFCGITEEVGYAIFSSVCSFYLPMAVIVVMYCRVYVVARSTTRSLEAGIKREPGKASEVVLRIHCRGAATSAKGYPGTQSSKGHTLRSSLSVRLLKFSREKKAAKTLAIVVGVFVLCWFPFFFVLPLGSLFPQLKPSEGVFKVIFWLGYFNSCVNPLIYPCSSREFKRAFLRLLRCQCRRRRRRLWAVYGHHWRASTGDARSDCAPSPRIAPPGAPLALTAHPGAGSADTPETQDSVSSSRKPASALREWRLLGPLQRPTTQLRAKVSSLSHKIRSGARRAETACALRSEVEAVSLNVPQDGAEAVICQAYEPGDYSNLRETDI
T1 sequence (P43140 whole entry): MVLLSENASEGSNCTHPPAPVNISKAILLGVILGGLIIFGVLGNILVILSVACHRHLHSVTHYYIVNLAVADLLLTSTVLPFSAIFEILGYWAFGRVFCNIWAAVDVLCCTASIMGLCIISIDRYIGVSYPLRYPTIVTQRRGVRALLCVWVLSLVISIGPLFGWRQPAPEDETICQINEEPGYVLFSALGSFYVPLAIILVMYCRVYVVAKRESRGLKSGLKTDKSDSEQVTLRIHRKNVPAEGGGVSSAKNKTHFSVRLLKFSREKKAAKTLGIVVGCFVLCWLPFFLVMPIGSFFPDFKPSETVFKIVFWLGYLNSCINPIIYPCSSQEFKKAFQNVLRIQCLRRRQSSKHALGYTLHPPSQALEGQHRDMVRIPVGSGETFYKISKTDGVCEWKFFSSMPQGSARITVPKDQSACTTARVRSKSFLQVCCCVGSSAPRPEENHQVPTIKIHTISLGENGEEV
How it was run: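 Male CRL:CD(SD)BR-COBS rats (~150 g) were decapitated. Cortex was homogenized in 50 mM Tris-HCl pH 7.4, spun at 50000g, given 10 min at 37 °C and washed. Incubation buffer had 0.1% ascorbic acid and 10 μM pargyline. GF/B filtration and scintillation counting; IC50 from dose-inhibition curves.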

[2] = target: Serotonin 1a (5-HT1a) receptor/Adrenergic receptor alpha-1 (Rattus norvegicus) (UniProt P15823+P23944+P43140+P19327); assay: Selectivity for alpha-1-adrenergic receptor to that of 5-HT1A receptor.; format: protein assay
How it was run: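 Ratio of IC50 at α1-adrenoceptors ([3H]prazosin, rat cortex) to IC50 at 5-HT1A receptors ([3H]-8-OH-DPAT, rat hippocampus). Each IC50 came from radioligand displacement curves.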

[3] = target: T2, 5-hydroxytryptamine receptor 1A (Rattus norvegicus, UniProt P19327); assay: In vitro inhibitory concentration against radioligand [3H]8-OH-DPAT binding to 5-hydroxytryptamine 1A receptor in rat hippocampal membrane.; format: cell membranes, Hippocampus
T2 sequence (P19327 whole entry): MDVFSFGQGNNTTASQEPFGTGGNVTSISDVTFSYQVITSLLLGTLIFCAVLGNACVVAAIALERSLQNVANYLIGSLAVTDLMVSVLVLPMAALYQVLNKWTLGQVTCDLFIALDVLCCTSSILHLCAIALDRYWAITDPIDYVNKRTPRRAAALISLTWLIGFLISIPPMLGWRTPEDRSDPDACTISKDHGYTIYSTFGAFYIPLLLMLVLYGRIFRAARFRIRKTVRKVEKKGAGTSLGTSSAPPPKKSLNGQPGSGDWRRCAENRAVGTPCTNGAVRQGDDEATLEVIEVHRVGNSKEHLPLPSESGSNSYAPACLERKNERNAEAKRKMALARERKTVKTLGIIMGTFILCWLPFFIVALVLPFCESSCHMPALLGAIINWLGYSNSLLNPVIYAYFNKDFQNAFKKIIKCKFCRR
How it was run: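 Rat hippocampal membranes (male SD rats, ~150 g) were washed in 50 mM Tris-HCl pH 7.4, including 10 min at 37 °C. Incubation buffer contained 4 mM CaCl2 and 10 μM pargyline. Filtered onto GF/B and counted; 50% inhibitory concentration from fitted curves.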

[4] = target: T3, 5-hydroxytryptamine receptor 1A (Rattus norvegicus) (UniProt P19327); assay: Compound at 10E-5 M was tested in vitro for the inhibition of radioligand [3H]8-OH-DPAT binding to 5-hydroxytryptamine 1A receptor in rat hippocampal membrane; format: cell membranes; settings: Hippocampus
T3 sequence (whole entry): T2 sequence (P19327 whole entry)

[5] = target: Adrenergic receptor alpha-1 (Rattus norvegicus) (UniProt P15823+P23944+P43140); assay: Compound at 10E-5 M was tested in vitro for the inhibition of radioligand [3H]-prazosin binding to Alpha-1 adrenergic receptor in rat cortical membrane; format: cell membranes

## Oc1nc(SCCCN2CCN(c3cccc4ccccc34)CC2)nc2sc(-c3ccccc3)cc12
[1]
  IC50: 2.454 µM
[2]
  Selectivity: 1

## Cc1sc2nc(SCCCN3CCN(c4cccc5ccccc45)CC3)[nH]c(=O)c2c1C
[3]
  IC50: 0.355 µM

## COc1ccccc1N1CCN(CCCSc2nc(O)c3c(n2)sc2ccccc23)CC1
[1]
  IC50: 0.091 µM
[2]
  Selectivity: 2
[3]
  IC50: 0.046 µM

## Oc1nc(SCCCN2CCN(c3cccc4ccccc34)CC2)nc2sc3c(c12)CCCC3
[1]
  IC50: 0.445 µM
[2]
  Selectivity: 1

## COc1ccccc1N1CCN(CCCSc2nc3ccccc3c(=O)n2N)CC1
[1]
  IC50: 0.004 µM
[2]
  Selectivity: 8
[3]
  IC50: 0.0005 µM

## Cc1sc2nc(SCCCN3CCN(c4ccccc4Cl)CC3)[nH]c(=O)c2c1C
[3]
  IC50: 0.46 µM

## COc1ccccc1N1CCN(CCCSc2nc3sc4c(c3c(=O)n2C)CCCC4)CC1
[1]
  IC50: 0.064 µM
[2]
  Selectivity: 9
[3]
  IC50: 0.007 µM

## Cc1sc2nc(SCCCN3CCN(c4ncccn4)CC3)nc(O)c2c1C
[1]
  IC50: 1.098 µM
[2]
  Selectivity: 5

## Cc1sc2nc(SCCCN3CCN(c4ccc(Cl)cc4)CC3)nc(O)c2c1C
[4]
  inhibition: < 50%
[5]
  inhibition: < 50%

## COc1ccccc1N1CCN(CCSc2nc3sc4c(c3c(=O)[nH]2)CCCC4)CC1
[3]
  IC50: 0.097 µM

## Cc1sc2nc(SCCCN3CCN(c4cccc(Cl)c4)CC3)nc(O)c2c1C
[1]
  IC50: 0.299 µM
[2]
  Selectivity: 0.3
[3]
  IC50: 0.986 µM

## Cc1ccc(N(CC2=NCCN2)c2cccc(O)c2)cc1
[4]
  inhibition: < 50%

## Oc1nc(SCCCN2CCN(c3ncccn3)CC2)nc2sc3c(c12)CCCC3
[1]
  IC50: 1.814 µM
[2]
  Selectivity: 3.5
[3]
  IC50: 0.505 µM

## COc1ccccc1N1CCN(CCSc2nc(O)c3c4c(sc3n2)CCCC4)CC1
[1]
  IC50: 0.02 µM
[2]
  Selectivity: 0.2

## COc1ccccc1N1CCN(CCCOc2nc(SC)nc3sc4c(c23)CCCC4)CC1
[1]
  IC50: 0.075 µM
[2]
  Selectivity: 0.05
[3]
  IC50: 1.42 µM

## COc1ccccc1N1CCN(CCCSc2nc3sccc3c(=O)n2N)CC1
[1]
  IC50: 0.0029 µM
[2]
  Selectivity: 2
[3]
  IC50: 0.0012 µM

## NCCc1c[nH]c2ccc(O)cc12
[5]
  inhibition: < 50%

## O=c1[nH]c(SCCCN2CCN(c3ccccc3Cl)CC2)nc2sc3c(c12)CCCC3
[3]
  IC50: 0.943 µM

## Oc1nc(SCCCN2CCN(c3ccccc3Cl)CC2)nc2sc3c(c12)CCCC3
[1]
  IC50: 0.168 µM
[2]
  Selectivity: 0.2

## Cc1sc2[nH]c(=S)n(N)c(=O)c2c1C
[4]
  inhibition: < 50%
[1]
  IC50: > 10 µM

## COc1ccccc1N1CCN(CCCSc2nc3sc(C)c(C)c3c(=O)n2C)CC1
[1]
  IC50: 0.027 µM
[2]
  Selectivity: 9
[3]
  IC50: 0.003 µM

## Cc1sc2nc(SCCCN3CCN(c4ncccn4)CC3)n(C)c(=O)c2c1C
[1]
  IC50: 2.03 µM
[2]
  Selectivity: 31
[3]
  IC50: 0.065 µM

## O=c1[nH]c(SCCCN2CCN(c3cccc4ccccc34)CC2)nc2sc3c(c12)CCCC3
[3]
  IC50: 0.371 µM

## COc1ccc(N2CCN(CCCSc3nc(O)c4c(C)c(C)sc4n3)CC2)cc1
[4]
  inhibition: < 50%
[5]
  inhibition: < 50%

## COc1ccccc1N1CCN(CCCSc2nc3sc4c(c3c(=O)n2N)CCCC4)CC1
[1]
  IC50: 0.039 µM
[2]
  Selectivity: 30
[3]
  IC50: 0.0013 µM

## COc1ccccc1N1CCN(CCCSc2nc3sc(C)c(C)c3c(=O)n2Nc2ccccc2)CC1
[1]
  IC50: 0.032 µM
[2]
  Selectivity: 0.06
[3]
  IC50: 0.497 µM

## COc1ccccc1N1CCN(CCCSc2nc3sc4c(c3c(=O)[nH]2)CCCC4)CC1
[3]
  IC50: 0.059 µM

## O=c1[nH]c(SCCCN2CCN(c3cccc4ccccc34)CC2)nc2sc(-c3ccccc3)cc12
[3]
  IC50: 2.01 µM

## COc1ccccc1N1CCN(CCc2nn3c(=O)c4c(C)c(C)sc4nc3s2)CC1
[1]
  IC50: 0.125 µM
[2]
  Selectivity: 3
[3]
  IC50: 0.042 µM

## Cc1sc2nc(SCCCN3CCN(c4ccccc4Cl)CC3)nc(O)c2c1C
[1]
  IC50: 0.161 µM
[2]
  Selectivity: 0.35

## COc1ccccc1N1CCN(CCCn2c(SC)nc3sc4c(c3c2=O)CCCC4)CC1
[1]
  IC50: 0.095 µM
[2]
  Selectivity: 0.2
[3]
  IC50: 0.511 µM

## COc1ccccc1N1CCN(CCCSc2nc(O)c3c4c(sc3n2)CCCC4)CC1
[1]
  IC50: 0.038 µM
[2]
  Selectivity: 0.6

## Cc1sc2nc(SCCCN3CCN(c4ncccn4)CC3)[nH]c(=O)c2c1C
[3]
  IC50: 0.226 µM

## COc1ccccc1N1CCN(CCCSc2nc(O)c3cc(-c4ccccc4)sc3n2)CC1
[1]
  IC50: 0.224 µM
[2]
  Selectivity: 0.6
[3]
  IC50: 0.386 µM

## Cc1sc2nc(SCCCN3CCN(c4ccccc4)CC3)n(N)c(=O)c2c1C
[1]
  IC50: 0.043 µM
[2]
  Selectivity: 13
[3]
  IC50: 0.0033 µM

## COc1ccccc1N1CCN(CCCSc2nc(O)c3c(C)c(C)sc3n2)CC1
[1]
  IC50: 0.04 µM
[2]
  Selectivity: 2
[3]
  IC50: 0.024 µM

## Cc1sc2nc(SCCCN3CCN(c4cccc5ccccc45)CC3)nc(O)c2c1C
[1]
  IC50: 0.886 µM
[2]
  Selectivity: 2.5
